Test results as given in ChEMBL document CHEMBL1772972, “Differential gene expression in rat vascular smooth muscle cells following treatment with coptisine exerts a selective antiproliferative effect” (2011).
The source made the active and inactive calls. The rule behind the calls is not given here.

Experiments:
A10 [1] = assay: Down regulation of Prim2 mRNA expression in rat A10 cells at 30 uM after 24 hrs by quantitative RT-PCR analysis; assay type: functional, cell-based
How it was run: (§1)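 A10 rat aortic smooth muscle cells were seeded at 6 × 10^4 cells/well in 6-well plates and exposed to 30 μM alkaloid for 24 h at 37 °C in 5% CO2. The cells were then harvested and target mRNA levels were quantified by quantitative RT-PCR.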

A10 [2] = assay: Growth inhibition against rat A10 cells after 72 hrs by MTT assay; assay type: functional; settings: A10, 72 h
[3] = Antiproliferative activity against rat VSMC assessed as cell growth inhibition; assay type: functional
How it was run: (§2)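 Cells are seeded at 1 × 10^4/well in 24-well plates and cultured 24 h. Alkaloid is then added at increasing concentrations for 72 h. Medium is renewed and MTT added at 1 mg/mL for 4 h. Formazan is dissolved in SDS and A570 read. Growth % = (treated − time 0)/(control − time 0). GI50 is taken from the curves. Data are mean ± SE of 3 wells. Primary VSMCs come from aortas of 10-week male Sprague-Dawley rats, used at passages 5–15.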

[4] = Growth inhibition against human SKN cells after 72 hrs by MTT assay; assay type: functional
How it was run: (§3)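 Cells were seeded in 24-well plates (SKN 1 × 10^4, G-402 2 × 10^4 cells/well) and cultured for 24 h. Alkaloid was then added, for 72 h with SKN or 48 h with G-402, and the medium was renewed. MTT was added (SKN 400 μg/mL, G-402 200 μg/mL) for 4 h, formazan was solubilized in SDS, and A570 was read. Growth % was corrected for time-0 absorbance relative to control, with 3 wells per point, and GI50 was derived from the concentration–growth data.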

[5] = Growth inhibition against human RKN cells after 48 hrs by MTT assay; assay type: functional
How it was run: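 RKN human ovarian leiomyosarcoma cells are seeded at 2 × 10^4/well in 24-well plates and cultured 24 h. Alkaloid is then added at increasing concentrations for 48 h. Medium is renewed and MTT added at 200 μg/mL for 4 h. Formazan is dissolved in SDS and A570 read. Growth % is calculated relative to time-0 and untreated absorbances. GI50 is taken from the curves. Data are mean ± SE of 3 wells.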

A10 [6] = assay: Upregulation of Rgc32 mRNA expression in rat A10 cells at 3 to 30 uM […] by quantitative RT-PCR analysis; assay type: functional, cell-based
How it was run: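 A10 cells were plated at 6.0 × 10^4 cells/well in 6-well plates. They were treated across a concentration series for 24 h, or for 1, 3, 6, 12 or 24 h in a time course. Rgc32 mRNA was then measured by quantitative RT-PCR. Results are mean ± SD of 3 wells, compared against untreated control.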

A10 [7] = assay: Downregulation of Scd2 mRNA expression in rat A10 cells at 30 uM after 24 hrs by quantitative RT-PCR analysis; assay type: functional, cell-based; how it was run: as §1
[8] = Growth inhibition against rat VSMC after 72 hrs by MTT assay; assay type: functional; how it was run: as §2
G-402 = assay: Growth inhibition against human G402 cells after 48 hrs by MTT assay; assay type: functional; settings: G-402, 48 h; how it was run: as §3
A10 [9] = assay: Downregulation of Impk mRNA expression in rat A10 cells at 30 uM after 24 hrs by quantitative RT-PCR analysis; assay type: functional, cell-based; how it was run: as §1
A10 [10] = assay: Upregulation of Rgc32 mRNA expression in rat A10 cells at 3 uM after 24 hrs by quantitative RT-PCR analysis; assay type: functional, cell-based
A10 [11] = assay: Upregulation of Gadd45a mRNA expression in rat A10 cells at 30 uM after 3 hrs by quantitative RT-PCR analysis; assay type: functional, cell-based
[12] = Upregulation of Rgc32 mRNA expression in rat 3Y1 cells at 3 to 30 uM after 24 hrs by quantitative RT-PCR analysis; assay type: functional, cell-based
A10 [13] = assay: Cell cycle arrest in Gadd45a overexpressing rat A10 cells assessed as accumulation at G2/M phase; assay type: functional, cell-based
A10 [14] = assay: Upregulation of p21 mRNA expression in rat A10 cells at 3 to 30 uM after 24 hrs by quantitative RT-PCR analysis; assay type: functional, cell-based
A10 [15] = assay: Upregulation of Gadd45a mRNA expression in rat A10 cells at 30 uM after 24 hrs by quantitative RT-PCR analysis relative to control; assay type: functional
[16] = Growth inhibition against mouse BC3H1 cells after 72 hrs by MTT assay; assay type: functional; settings: BC3H-1, 72 h; how it was run: as §2
A10 [17] = assay: Upregulation of Rgc32 mRNA expression in rat A10 cells at 30 uM after 24 hrs by quantitative RT-PCR analysis relative to control; assay type: functional
A10 [18] = assay: Upregulation of Gadd45a mRNA expression in rat A10 cells at 30 uM after 6 hrs by quantitative RT-PCR analysis; assay type: functional, cell-based
A10 [19] = assay: Cell cycle arrest in Rgc32 overexpressing rat A10 cells assessed as accumulation at G2/M phase; assay type: functional, cell-based
A10 [20] = assay: Upregulation of p53 mRNA expression in rat A10 cells at 3 to 30 uM after 24 hrs by quantitative RT-PCR analysis; assay type: functional, cell-based
A10 [21] = assay: Upregulation of in Gadd45a mRNA expression in rat A10 cells at 3 uM after 24 hrs by quantitative RT-PCR analysis; assay type: functional, cell-based
[22] = Upregulation of Gadd45a mRNA expression in rat 3Y1 cells at 30 uM after 24 hrs by quantitative RT-PCR analysis; assay type: functional, cell-based
A10 [23] = assay: Upregulation of Rgc32 mRNA expression in rat A10 cells at 3 to 30 uM after 24 hrs by quantitative RT-PCR analysis; assay type: functional, cell-based
A10 [24] = assay: Upregulation of Jak2 mRNA expression in rat A10 cells at 30 uM after 24 hrs by quantitative RT-PCR analysis; assay type: functional, cell-based; how it was run: as §1
A10 [25] = assay: Upregulation of Calm1 mRNA expression in rat A10 cells at 30 uM after 24 hrs by quantitative RT-PCR analysis; assay type: functional, cell-based; how it was run: as §1
A10 [26] = assay: Upregulation of Ogfrl1 mRNA expression in rat A10 cells at 30 uM after 24 hrs by quantitative RT-PCR analysis; assay type: functional, cell-based; how it was run: as §1

For COc1ccc2cc3[n+](cc2c1OC)CCc1cc2c(cc1-3)OCO2 [BERBERINE CHLORIDE], the Activity (A10 [1]) was “Active”, the GI50 (A10 [2]) was 102 µM and the GI50 [3] was 95.1 µM. The GI50 [4] was 15.9 µM, the GI50 [5] was 49.6 µM and the Activity (A10 [6]) was “inactive”. The Activity (A10 [7]) was “Active”, the GI50 [8] was 95.1 µM and the GI50 (G-402) was 11.9 µM. For the same compound, the Activity (A10 [9]) was “Active”.

With [Cl-].c1c2c(cc3c1OCO3)-c1cc3ccc4c(c3c[n+]1CC2)OCO4 [COPTISINE CHLORIDE] the Activity (A10 [10]) was “inactive”, the Activity (A10 [1]) was “Active” and the Activity (A10 [11]) was “Active”. For the same compound, the GI50 (A10 [2]) was 4.49 µM, the GI50 [3] was 3.3 µM and the Activity [12] was “inactive”. For the same compound, the Activity (A10 [13]) was “Active”, the Activity (A10 [14]) was “Active” and the “fold change (FC)” value (A10 [15]) was 8. The GI50 [16] was 105 µM, the GI50 [4] was 11.8 µM and the “fold change (FC)” value (A10 [17]) was 3.5. For the same compound, the GI50 [5] was 33 µM, the Activity (A10 [18]) was “inactive” and the Activity (A10 [6]) was “inactive”. For the same compound, the Activity (A10 [7]) was “Active”, the GI50 [8] was 3.35 µM and the Activity (A10 [19]) was “Active”. For the same compound, the Activity (A10 [20]) was “inactive”, the Activity (A10 [21]) was “inactive” and the GI50 (G-402) was 19.1 µM. For the same compound, the Activity (A10 [9]) was “Active”, the fold change (FC) [22] was 1.5 and the Activity (A10 [23]) was “Active”.

In the case of COc1cc2c(cc1OC)-c1cc3ccc(OC)c(OC)c3c[n+]1CC2 [PALMATINE CHLORIDE], the Activity (A10 [1]) is reported as “Active”, the Activity (A10 [24]) is reported as “Active” and the Activity (A10 [25]) is reported as “Active”. The GI50 [4] was 57.4 µM, the Activity (A10 [6]) was “inactive” and the Activity (A10 [7]) was “Active”. For the same compound, the GI50 (G-402) was 83.1 µM, the Activity (A10 [9]) was “Active” and the Activity (A10 [26]) was “Active”.
